This note sets out measurements from ChEMBL document CHEMBL1156744, “Anti-tumoral activity of imidazoquines, a new class of antimalarials derived from primaquine” (Bioorg Med Chem Lett, 2009).

What is called IC50 is the midpoint of a concentration-inhibition curve. Higher therefore signals weaker potency.

Common to all, as to type: functional, cell-based
The test system of one test is Caco-2. In words: Antitumor activity against human Caco-2 cells after 48 hours hrs by SRB assay. Particulars: Caco-2, 48 h. Put shortly:
(§1)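 Seeded cells were exposed to each compound across a broad concentration range for 48 h. Growth was read by sulforhodamine B staining, compared against untreated control. Values are mean ± SEM, n = 3–6.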
For orientation: In SRB staining, fixed cells bind dye roughly in proportion to their protein.

A further test deals with MCF7. In words: Antitumor activity against human MCF7 cells after 48 hours hrs by SRB assay. Particulars: MCF7, 48 h. Put shortly:
as §1

The test system of a further test is HT-29. In words: Antitumor activity against human HT-29 cells after 48 hours hrs by SRB assay. Particulars: HT-29, 48 h. Put shortly:
as §1

`COc1cc(NC(C)CCCNC(C)=O)c2ncccc2c1` (stereo unspecified): the IC50 in the test on Caco-2 is 46 µM; in the test with MCF7 it was 57.3 µM; in the test with HT-29 it was above 100 µM.
As for `COc1cc(N)c2ncccc2c1`, the 50% inhibitory concentration (IC50) is above 100 µM in the test with Caco-2, 86.5 µM in the test with MCF7 and above 100 µM in the test on HT-29.
Consider `COc1cc(NC(C)CCCN2C(=O)[C@H](C)NC2(C)C)c2ncccc2c1` (stereo partly specified), for which the values for the IC50 in the test on Caco-2, in the test on MCF7 and in the test with HT-29 were 71 µM, 42.3 µM and above 100 µM, respectively.
Turning to `COc1cc(NC(C)CCCN2C(=O)CN(C(=O)[C@H](C)N)C2(C)C)c2ncccc2c1` (stereo partly specified), the IC50 in the test on Caco-2 is above 100 µM; with MCF7 it was 20 µM; in the test on HT-29, 46.3 µM.
In the same order, the values of `COc1cc(NC(C)CCCNC(=O)CNC(=O)[C@H](C)N)c2ncccc2c1` (stereo partly specified) are above 100 µM, 21.3 µM and 92.3 µM.
Turning to `COc1cc(NC(C)CCCNC(=O)C2CCCN2C(=O)[C@@H](C)N)c2ncccc2c1` (stereo partly specified), the half-inhibitory concentration (IC50) with Caco-2 is 64 µM; in the test on MCF7, 15 µM; with HT-29, above 100 µM.
For `COc1cc(NC(C)CCCNC(=O)CN2C(=O)[C@H](C)NC23CCCCC3)c2ncccc2c1` (stereo partly specified), the IC50 was 74.7 µM with Caco-2, 27 µM with MCF7 and above 100 µM with HT-29.
In the same order, the values of `COc1cc(NC(C)CCCNC(=O)CN2C(=O)[C@H](C)NC2(C)C)c2ncccc2c1` (stereo partly specified) are 58 µM, 38.3 µM and above 100 µM.
Consider `FC(F)(F)c1ccc2c(Cl)ccnc2c1`, for which the half-inhibitory concentration (IC50) with Caco-2 was 52.3 µM; in the test with MCF7, 63 µM; in the test on HT-29, above 100 µM.
`COc1cc(NC(C)CCCN2C(=O)CN(C(C)=O)C2(C)C)c2ncccc2c1` (stereo unspecified): the figures for the half-maximal inhibitory concentration (IC50) in the test on Caco-2, in the test on MCF7 and in the test with HT-29 were 60 µM, above 100 µM and above 100 µM, respectively.
For `O=C(O)c1cc2ccccc2nc1Cl`, the concentration for half-maximal inhibition (IC50) in the test on Caco-2 was 81 µM; in the test with MCF7, above 100 µM; in the test with HT-29, above 100 µM.
For `COc1cc(NC(C)CCCN)c2ncccc2c1` (stereo unspecified) [PRIMAQUINE], the concentration for half-maximal inhibition (IC50) with Caco-2 came to 48 µM; in the test with MCF7, 6.9 µM; with HT-29, 69.7 µM.
